AI-2 QS mod = Vibrio harveyi AI-2 quorum sensing modulators, primary screen, JMH597 strain, luminescence/OD600 ratio; activity change, % at 7.5 µM; hit rate 0.4% among 300,000; Vibrio harveyi JMH597 AI-2 luminescence/OD600 ratio, 9 h; active compounds read low; strain lacks LuxN and CqsS sensors; 0 = neutral-control median; in the data active = activity change below about -75%, passing the limit was not always enough;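 note: luminescence divided by OD600 gain over 9 h not by final OD600 alone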
UBC13 polyUb = UBC13 polyubiquitin chain formation inhibitors, primary screen, biochemical, TR-FRET, uHTS; Ubiquitin-conjugating enzyme E2 N (Homo sapiens), P61088; hit rate 0.47% among 330,000; inhibition, % at 20 µM; in the data active = inhibition above about 45%, passing the limit was not always enough
Target sequence (P61088 whole entry, looked up): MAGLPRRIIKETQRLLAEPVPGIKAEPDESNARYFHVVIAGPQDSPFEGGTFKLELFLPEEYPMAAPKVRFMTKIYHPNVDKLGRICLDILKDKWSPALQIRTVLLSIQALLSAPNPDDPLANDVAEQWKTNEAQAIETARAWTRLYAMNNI
T cruzi repl = inhibitors of intracellular T. cruzi growth, primary screen, luminescence, NIH3T3 host cells. T. cruzi beta-gal in NIH3T3, 90 h. inhibition, % (no concentration beside the values). hit rate 1.4% among 300,000;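 active = mean inhibition across valid replicates above about 55%, limit read from the data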;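 note: signal also drops with host cell toxicity which is not excluded here; higher percent means less beta-gal luminescence so fewer parasites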
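compound dosing = single 50 nL compound addition per well in DMSO | material = NIH/3T3 host cells with β-galactosidase reporter T. cruzi | input = 5,000 host fibroblasts per well | timing = ≥90 h infection period, 3 h prior cell attachment | read-out basis = percent inhibition of parasite-derived β-gal signal | detection = GalScreen β-gal luminescence, detergent lysis, 60 min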
p-CIP stab down = p/CIP-EGFP fusion destabilizers, primary screen, fluorescence, F442A cells | Q05BA5 | 16 h | decrease of EGFP signal, % at 10 µM | hit rate 0.01% among 290,000 | AID 1984, 2009;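 active = EGFP signal decrease of at least 30% at 10 µM or well 3 SD below plate mean, unless failing retest; inactive = the rest, including hits failing retest or dose response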
PP1 counter = PP1-alpha phosphatase inhibitors, primary screen, counter-screen for PP5 inhibitor project, biochemical, fluorescence, OMFP substrate, single point; inhibition, % at 6.7 µM; purified PP1alpha; hit rate 0.9% among 320,000; Serine/threonine-protein phosphatase PP1-alpha catalytic subunit (Homo sapiens), P62136;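 active = inhibition above the mean inhibition of all tested compounds plus 3 SD, computed separately for each screening campaign, cut at about 15% in these data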
Target sequence (P62136 whole entry, looked up): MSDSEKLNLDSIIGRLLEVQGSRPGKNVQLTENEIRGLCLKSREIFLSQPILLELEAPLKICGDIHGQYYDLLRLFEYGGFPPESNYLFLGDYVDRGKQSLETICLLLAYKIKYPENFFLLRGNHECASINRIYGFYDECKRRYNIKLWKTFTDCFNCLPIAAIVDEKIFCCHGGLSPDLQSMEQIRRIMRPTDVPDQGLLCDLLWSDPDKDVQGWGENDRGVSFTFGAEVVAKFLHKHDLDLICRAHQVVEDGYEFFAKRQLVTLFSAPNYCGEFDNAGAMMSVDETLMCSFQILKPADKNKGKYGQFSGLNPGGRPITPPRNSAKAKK
Hits are given with their value; - = inactive; ? = inconclusive; . = not tested or not shown. A selection: hits, their analogues and other compounds. The true share with any hit is near 2.8%.

SMILES	AI-2 QS mod	UBC13 polyUb	T cruzi repl	p-CIP stab down	PP1 counter
Cc1ccc(NC2=C/C(=N\S(=O)(=O)c3cccs3)c3ccccc3C2=O)c(C)c1	-	-	57	.	-
OC(C#CCN1CCCC1)(c1ccccc1)c1cccnc1 (stereo unspecified)	-	-	-	-	-
Cc1cccc(NC2=C/C(=N/S(=O)(=O)c3cccs3)c3ccccc3C2=O)c1	.	.	.	-	-
Nc1nonc1C(=O)N/N=C/c1cc(Br)ccc1O	-89	-	-	-	-
COc1ccc(Nc2cc(C)nc(NCc3ccccc3)n2)cc1	-	-	61	-	-
Fc1ccc(-[n+]2nc(Nc3ccccc3)sc2-c2cccc(Cl)c2Cl)cc1	-	-	-	-	17
CCN(CC)S(=O)(=O)c1ccc2c(c1)nc(SCC(=O)NCC1CCCO1)n2CC (stereo unspecified)	-	-	-	.	-
CCc1c(C)nc(N)c(C#N)c1-c1ccccc1	-	-	-	-	-
O=[N+]([O-])c1ccccc1/C=N/NC1=NCCN1	-	-	-	.	-
CCN(CC)c1ccc(/C=N/NC(=O)c2ccco2)c(O)c1	-	-	61.3	-	-
COc1cccc(/C=N/NC(=O)C(=O)N/N=C/c2cccc(OC)c2OC)c1OC	-	-	-	-	-
CCCCN(C)CCCNC(=O)c1ccc2c(c1)N(CC)C(=O)c1ccccc1S2=O (stereo unspecified)	-	-	60.7	-	-
CCC(C)[C@H]1CNC(=S)N1CCc1cc(C(F)(F)F)cc(C(F)(F)F)c1 (stereo partly specified)	-	-	-	-	-
Clc1ccc2c(N/N=C/c3cccnc3)ccnc2c1	-	-	65	-	-
O=c1cc(-c2c(F)c(F)c(F)c(F)c2F)oc2c(F)c(F)c(F)c(F)c12	-78	-	61	-	-
COc1ccc(C(=O)C2CCCN(Cc3cnc(N4CCCC4)s3)C2)cc1OC (stereo unspecified)	-	-	67	-	-
Oc1ccc(CNc2ccccc2)c2cccnc12	-	-	-	-	-
CCOC(=O)Cc1csc(Nc2c(C)n(C)n(-c3ccccc3)c2=O)n1	-	-	-	-	-
O=C(CCN1CCN(Cc2ccccc2)CC1)Nc1cccc(Cl)c1	-	-	54.8	-	-
CCOC(=O)c1sc(NC(C)=O)nc1C	-	-	-	-	-
COc1ccccc1CCN=C(N)NS(=O)(=O)c1ccc(C)c(C)c1	-	-	-	-	-
CCc1cc(C(=O)Cc2nc3ccccc3s2)c(O)cc1OCC(=O)O	-	-	-	-	-
O=C(NCc1cccs1)c1cc(-c2ccncc2)nc2ccc(Br)cc12	-	-	55	-	-
COC(=O)C(=O)/C=C(\O)c1c(C)cc(C)cc1C	-	-	-	-	-
CC1CCN(C(=O)COC(=O)CNC(=O)C23CC4CC(CC(C4)C2)C3)CC1	-	-	-	.	-
SMILES	AI-2 QS mod	UBC13 polyUb	T cruzi repl	p-CIP stab down	PP1 counter
CC(=O)Nc1cccc(NC(=O)CSc2nnnn2C)c1	-	.	-	-	.
O=C(NCC(c1cccnc1)N1CCN(c2ccc(F)cc2)CC1)OCc1ccccc1 (stereo unspecified)	?	-	60.0	-	-
CCCCN1C(N)=NC[C@@H]1Cc1ccc(O)cc1	-	-	-	-	-
CC(=O)c1ccc(N2CCN(C(=O)C3CCCN(S(=O)(=O)c4c(C)[nH]c(=O)[nH]c4=O)C3)CC2)cc1 (stereo unspecified)	-	-	-	-	-
COc1ccccc1NC(=O)/C(=C/c1ccncc1)NC(=O)c1ccccc1	-	-	-	-	-
CNC(=S)n1cnc(N)n1	-	-	-	-	-
O=C(NCC(c1cccnc1)N1CCN(c2ccccc2)CC1)C1CCCCC1 (stereo unspecified)	-	-	56.4	-	-
CCOc1ccc(C(=O)OC2CCN(C)CC2)cc1	-	-	-	-	-
Cc1cc(C)c2[nH]c(=O)c(CN(Cc3ccc4c(c3)OCO4)Cc3nnnn3C3CCCC3)cc2c1	-	-	71.2	-	-
CCOc1ccc(CCNC(=O)COC(=O)c2nn(C)c(=O)c3ccccc23)cc1OCC	-	-	-	.	-
C=CCN1C(=O)C(=O)N(CC(=O)c2ccc3c(c2)CCCC3)C1=O	.	-	.	.	-
COc1cc(/C=C(\C#N)C(=O)Nc2ccc3c(c2)OCCO3)ccc1O	-	-	-	-	-
COc1ccc2[nH]cc(C(=O)CCl)c2c1	-	-	60.9	-	-
COc1ccc(NC(=O)C(=O)NCCN2CCN(C(=O)c3cccc(Br)c3)CC2)cc1	-	-	-	-	-
Cn1c2c(c(=O)n(C)c1=O)[C@@]1(C(=O)Nc3ccccc31)C(C#N)=C(N)O2	-91.8	-	-	-	-
O=S(=O)(c1ccccc1)N1CCN(c2ncnc3scc(-c4ccccc4)c23)CC1	.	-	-	-	-
O=C1CCC[C@@H]2Cc3[nH]c4c(Cl)ccc(Cl)c4c3[C@@H]3CCN1[C@H]23	-	-	63.8	-	-
Cc1c(Nc2nc(-c3ccc(Cl)cc3)cs2)c(=O)n(-c2ccccc2)n1C	-86	-	-	-	-
COc1ccc(C(=O)OC2CCN(C)CC2)cc1	-	-	55	-	-
CCSc1nnc(NC(=O)C2CCCCC2)s1	-	-	-	-	-
CCC(C)NCCOCCOc1ccc(Cl)cc1Br (stereo unspecified)	-	-	72.2	-	-
CC(C)(C)c1ccc(NC(=O)C(=O)C2C(=O)Nc3ccccc32)cc1 (stereo unspecified)	-	-	-	-	-
N#Cc1ccc(NC(=O)Nc2ccc(Oc3ccc(NC(=O)Nc4ccc(C#N)cc4)cc3)cc2)cc1	-	-	61	-	17
CSc1ncc(C(=O)Nc2cc(C)ccc2C)c(C)n1	-	-	-	-	.
CCOc1ccc(C(=O)N(CC(=O)Nc2cccc(C)c2C)CC2CCCO2)cc1OC (stereo unspecified)	.	-	.	.	-
COc1ccc(Cl)cc1C(=O)C1CCCN(Cc2cnc(N3CCOCC3)s2)C1 (stereo unspecified)	-	-	72	-	-
CCOc1ccc(-n2c(SCc3nc(-c4cccs4)no3)nnc2-c2ccncc2)cc1	-	-	64.2	-	-
CC1CC/C(=C\c2ccc3c(c2)OCO3)C(=O)/C1=C/c1ccc2c(c1)OCO2 (stereo unspecified)	-	-	-	-	16.5

High-throughput results deposited in PubChem BioAssay by several laboratories.
